Measured values from ChEMBL document CHEMBL5528013 (Eur J Med Chem, 2024).

Tests used:
MOLM-14 [1] = assay: Antiproliferative activity against human MOLM-14 cells assessed as inhibition of cell growth incubated for 72 hrs by resazurin dye based assay; assay type: functional; details: MOLM-14, 72 h
Summary of the method: (§1)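 Logarithmic-phase cells were seeded at 5000 per well and treated 24 h later, in triplicate, with various concentrations for 72 h. MOLM14 lines were grown in RPMI with 10 % FBS, and other lines per provider instructions, all at 37 °C and 5 % CO2. Resazurin was then added for 4–6 h and fluorescence read. GI50 was taken from percent growth versus DMSO control, fitted with a variable-slope normalized-response model; at least three runs.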

MOLM-14 [2] = assay: Antiproliferative activity against human MOLM-14 cells harboring FLT3-D835Y mutant assessed as inhibition of cell growth incubated for 72 hrs by resazurin dye based assay; assay type: functional; details: MOLM-14, 72 h; summary of the method: as §1
MOLM-14 [3] = assay type: functional, cell-based; details: Homo sapiens, MOLM-14, 72 h
K562 = assay: Antiproliferative activity against human K562 cells assessed as inhibition of cell growth incubated for 72 hrs by resazurin dye based assay; assay type: functional; details: K562, 72 h; summary of the method: as §1

Structure (SMILES)	IC50 (MOLM-14 [1]) [nM]	IC50 (MOLM-14 [2]) [nM]	IC50 (MOLM-14 [3]) [nM]	IC50 (K562) [nM]
Cn1cc(-c2ccn3c(-c4cccc(Nc5ccc(OCCN6CCCC6)cc5)n4)cnc3c2)cn1	0.77	2.21	12.5	> 1000
Cn1cc(-c2ccn3c(-c4cccc(Cl)c4)cnc3c2)cn1	29.5	591	304	> 1000
Cn1cc(-c2ccn3c(-c4cccc(Nc5cnccn5)n4)cnc3c2)cn1	4.03	2.46	259	115
CC(C)(C)c1ccc(Nc2cccc(-c3cnc4cc(-c5ccc(S(C)(=O)=O)cc5)ccn34)n2)cc1	110	203	> 1000	> 1000
Cn1cc(-c2ccn3c(-c4cccc(N5CCN(C(=O)OC(C)(C)C)CC5)n4)cnc3c2)cn1	51.9	259	794	> 1000
CCN(CC)CCOc1ccc(Nc2cccc(-c3cnc4cc(-c5cnn(C)c5)ccn34)n2)cc1	0.51	0.87	7.42	924
Cn1cc(-c2ccn3c(-c4ccc(Cl)cc4)cnc3c2)cn1	16.9	166	293	> 1000
C=Cc1ccc(Nc2cccc(-c3cnc4cc(-c5cnn(C)c5)ccn34)n2)cc1	6.76	4.39	90.7	> 1000
Cn1cc(-c2ccn3c(-c4cccc(Nc5cccc(C(F)(F)F)c5)n4)cnc3c2)cn1	2.24	3.2	28.9	132
CCOC(=O)Cc1ccc(Nc2cccc(-c3cnc4cc(-c5cnn(C)c5)ccn34)n2)cc1	99	121	> 1000	> 1000
COc1ccccc1Nc1cccc(-c2cnc3cc(-c4cnn(C)c4)ccn23)n1	2.38	1.65	14.4	274
Cn1cc(-c2ccn3c(-c4cccc(Nc5ccc(N6CCOCC6)cc5)n4)cnc3c2)cn1	3.25	1.41	238	> 1000
COc1cc(Nc2cccc(-c3cnc4cc(-c5cnn(C)c5)ccn34)n2)cc(OC)c1OC	6.95	27.5	105	960
Cn1cc(-c2ccn3c(-c4ccccc4Cl)cnc3c2)cn1	397	> 1000	> 1000	> 1000
Cn1cc(-c2ccn3c(-c4cccc(Nc5ccc(OCCN6CCOCC6)cc5)n4)cnc3c2)cn1	1	1.83	7.1	> 1000
Cn1cc(-c2ccn3c(-c4cccc(NCc5c(F)cccc5F)n4)cnc3c2)cn1	1.31	5.9	566	119
Cn1cc(-c2ccn3c(-c4cccc(Nc5ccc6c(c5)OCO6)n4)cnc3c2)cn1	6.09	4.91	920	–
Cn1cc(-c2ccn3c(-c4cccc(Nc5ccc(OCCN6CCCCC6)cc5)n4)cnc3c2)cn1	0.19	0.77	9.8	> 1000
Cn1cc(-c2ccn3c(-c4cccc(Nc5ccc(C(=O)OC(C)(C)C)cc5)n4)cnc3c2)cn1	76.6	76.6	792	> 1000
COc1cc2/c(=N/c3ccc(Br)cc3F)nc[nH]c2cc1OCC1CCN(C)CC1 [VANDETANIB]	–	–	> 20000	–
Cc1ccc(Nc2cccc(-c3cnc4cc(-c5cnn(C)c5)ccn34)n2)cc1	–	5.67	18.9	219

Structure (SMILES)	IC50 (MOLM-14 [1]) [nM]	IC50 (MOLM-14 [2]) [nM]	IC50 (MOLM-14 [3]) [nM]	IC50 (K562) [nM]
Cn1cc(-c2ccn3c(-c4cccc(Nc5ccccc5C(F)(F)F)n4)cnc3c2)cn1	0.95	0.31	184	262
CCc1ccc(Nc2cccc(-c3cnc4cc(-c5cnn(C)c5)ccn34)n2)cc1	9.03	3.62	294	927
CC1CN(c2cccc(-c3cnc4cc(-c5cnn(C)c5)ccn34)n2)CCN1C(=O)OC(C)(C)C (stereo not given)	101	353	426	> 1000
Cn1nc(C(C)(C)C)cc1Nc1cccc(-c2cnc3cc(-c4ccc(S(C)(=O)=O)cc4)ccn23)n1	4.3	5.32	54.2	688
Cn1cc(-c2ccn3c(-c4cccc(Nc5cc(C(C)(C)C)nn5-c5ccc(F)cc5)n4)cnc3c2)cn1	18	56	> 1000	> 1000
Cc1ccc(-n2nc(C(C)(C)C)cc2Nc2cccc(-c3cnc4cc(-c5cnn(C)c5)ccn34)n2)cc1	162	414	> 1000	> 1000
CCc1nc(C(N)=O)c(Nc2ccc(N3CCC(N4CCN(C)CC4)CC3)c(OC)c2)nc1NC1CCOCC1 [GILTERITINIB]	–	–	–	> 1000
Cn1cc(-c2ccn3c(-c4cccc(Nc5ccc(Cl)cc5)n4)cnc3c2)cn1	28.8	23.1	337	736
Cn1cc(-c2ccn3c(-c4cccc(Nc5ccc6c(c5)OCCO6)n4)cnc3c2)cn1	1.72	0.87	9.98	> 1000
Cn1cc(-c2ccn3c(-c4cccc(Nc5ccc(OC(F)(F)F)cc5)n4)cnc3c2)cn1	19.3	49.9	462	> 1000
Cc1ccc(-n2nc(C(C)(C)C)cc2Nc2cccc(-c3cnc4cc(-c5ccc(S(C)(=O)=O)cc5)ccn34)n2)cc1	278	613	> 1000	> 1000
Cn1cc(-c2ccn3c(-c4cccc(Nc5ccc(C#N)cc5)n4)cnc3c2)cn1	18.3	48	135	> 1000
COC(=O)c1ccc(C)c(Nc2cccc(-c3cnc4cc(-c5cnn(C)c5)ccn34)n2)c1	233	177	> 1000	> 1000
Cn1cc(-c2ccn3c(-c4cccc(Nc5ccc(C(C)(C)C)cc5)n4)cnc3c2)cn1	–	41.9	> 1000	> 1000
Cn1cc(-c2ccn3c(-c4cccc(NC5CCN(C(=O)OC(C)(C)C)CC5)n4)cnc3c2)cn1	17.2	18.2	97.5	> 1000
CC(C)c1ccc(Nc2cccc(-c3cnc4cc(-c5cnn(C)c5)ccn34)n2)cc1	13.5	8.91	142	> 1000
Cn1cc(-c2ccn3c(-c4cccc(Nc5ccc([N+](=O)[O-])cc5)n4)cnc3c2)cn1	6.82	5.19	314	923
Cn1cc(-c2ccn3c(-c4cccc(Cl)n4)cnc3c2)cn1	28.7	228	458	> 1000
Cn1cc(-c2ccn3c(-c4cccc(Nc5cc(C(C)(C)C)nn5C)n4)cnc3c2)cn1	3.8	2.59	32.6	210
Cn1cc(-c2ccn3c(-c4cccc(Nc5ccc(C(F)(F)F)cc5)n4)cnc3c2)cn1	33.3	18.9	160	> 1000
